# Results reported in ChEMBL document CHEMBL1275519, “In vivo pharmacodynamics of ceftobiprole against multiple bacterial pathogens in murine thigh and lung infection models” (Antimicrob Agents Chemother, 2008).
# Assays:
# [1] = T>MIC in Klebsiella pneumoniae infected CD1 neutropenic mouse at 2-log kill dose of 43.8 mg/kg, sc administered every 6 hrs; assay type: functional; details: route subcutaneous
# [2] = T>MIC in methicillin-resistant Staphylococcus aureus 11888 infected CD1 neutropenic mouse at 2-log kill dose of 40.2 mg/kg, sc administered every 6 hrs; assay type: functional; details: route subcutaneous
# Streptococcus pneumoniae [3] = assay: Antimicrobial activity against Streptococcus pneumoniae CDC 145 by broth dilution method; assay type: functional
# How it was run: (§1)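 Ceftobiprole MIC determined by CLSI (NCCLS) broth microdilution.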
# [4] = T>MIC in Pseudomonas aeruginosa ATCC 27853 infected CD1 neutropenic mouse at static dose of 25.2 mg/kg, sc administered every 3 hrs; assay type: functional; details: route subcutaneous
# How it was run: (§2)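 Neutropenic mice (cyclophosphamide i.p. 150 and 100 mg/kg, 4 and 1 days pre-infection) given 0.1 ml thigh inoculum (1:10 dilution of 10^8 CFU/ml), then treated from 2 h post-infection for 24 h with s.c. ceftobiprole medocaril (0.010–160 mg/kg) at varied intervals. Thigh CFU plated from homogenates. Static dose came from a sigmoid Hill model, and T>MIC was estimated from mouse PK and MIC.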
# Escherichia coli = assay: Antimicrobial activity against Escherichia coli ATCC 25922 by broth dilution method; assay type: functional; how it was run: as §1
# Pseudomonas aeruginosa = assay: Antimicrobial activity against Pseudomonas aeruginosa ATCC 27853 by broth dilution method; assay type: functional
# How it was run: (§3)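 Ceftobiprole MIC by broth microdilution per Clinical and Laboratory Standards Institute (formerly NCCLS) methods, using ceftobiprole standard powder.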
# [5] = T>MIC in Staphylococcus aureus […] infected CD1 neutropenic mouse at 2-log kill dose of 10.3 mg/kg, sc administered every 6 hrs; assay type: functional; details: route subcutaneous
# Staphylococcus aureus [6] = assay: Antimicrobial activity against methicillin-resistant Staphylococcus aureus 11888 by broth dilution method; assay type: functional; how it was run: as §3
# [7] = T>MIC in Enterobacter cloacae 4567 infected CD1 neutropenic mouse at 2-log kill dose of 4.67 mg/kg, sc administered every 3 hrs; assay type: functional; details: route subcutaneous
# Staphylococcus aureus [8] = assay: Antimicrobial activity against methicillin-resistant Staphylococcus aureus WIS-1 by broth dilution method; assay type: functional; how it was run: as §3
# [9] = T>MIC in Streptococcus pneumoniae ATCC 10813 infected CD1 neutropenic mouse at static dose of 0.180 mg/kg, sc administered every 6 hrs; assay type: functional; details: dose 0.18 mg/kg; route subcutaneous; how it was run: as §2
# [10] = T>MIC in methicillin-resistant Staphylococcus aureus 12248 infected CD1 neutropenic mouse at 2-log kill dose of 50.5 mg/kg, sc administered every 6 hrs; assay type: functional; details: route subcutaneous
# [11] = Half life in CD1 neutropenic mouse with bacterial infection in thigh at 40 mg/kg, sc; assay type: ADME, organism-based; design: dose 40 mg/kg, route subcutaneous; details: in vivo
# How it was run: (§4)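 Neutropenic thigh-infected mice (cyclophosphamide i.p. 150 mg/kg day −4, 100 mg/kg day −1) given single s.c. ceftobiprole medocaril doses; two groups of three mice per dose bled retro-orbitally at 0.5–6 h, each animal 3–4 times. Total serum drug measured by agar diffusion bioassay with E. coli NIH-J (linear 0.25–256 μg/ml). Cmax, t1/2 and AUC from one-compartment model.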
# Streptococcus pneumoniae [12] = assay: Antimicrobial activity against Streptococcus pneumoniae CDC 1293 by broth dilution method; assay type: functional; how it was run: as §1
# [13] = Cmax in CD1 neutropenic mouse with bacterial infection in thigh at 10 mg/kg, sc; details: in vivo
# [14] = T>MIC in Staphylococcus aureus ATCC 29213 infected CD1 neutropenic mouse at static dose of 3.78 mg/kg, sc administered every 6 hrs; assay type: functional; details: route subcutaneous; how it was run: as §2
# [15] = T>MIC in Staphylococcus aureus ATCC 22923 infected CD1 neutropenic mouse at static dose of 2.03 mg/kg, sc administered every 6 hrs; assay type: functional; details: route subcutaneous; how it was run: as §2
# [16] = T>MIC in Pseudomonas aeruginosa ATCC 27853 infected CD1 neutropenic mouse at 2-log kill dose of 110 mg/kg, sc administered every 3 hrs; assay type: functional; details: route subcutaneous
# [17] = T>MIC in Streptococcus pneumoniae CDC 673 infected CD1 neutropenic mouse at 2-log kill dose of 29 mg/kg, sc administered every 6 hrs; assay type: functional; details: route subcutaneous
# [18] = AUC in CD1 neutropenic mouse with bacterial infection in thigh at 10 mg/kg, sc; details: plasma
# [19] = T>MIC in Staphylococcus aureus ATCC 29213 infected CD1 neutropenic mouse at 2-log kill dose of 15.4 mg/kg, sc administered every 6 hrs; assay type: functional; details: route subcutaneous
# [20] = T>MIC in Streptococcus pneumoniae CDC 1293 infected CD1 neutropenic mouse at 2-log kill dose of 3.55 mg/kg, sc administered every 6 hrs; assay type: functional; details: route subcutaneous
# [21] = T>MIC in Enterobacter cloacae 2249 infected CD1 neutropenic mouse at static dose of 22.2 mg/kg, sc administered every 3 hrs; assay type: functional; details: route subcutaneous; how it was run: as §2
# Enterobacter cloacae = assay: Antimicrobial activity against Enterobacter cloacae 4567 by broth dilution method; assay type: functional; how it was run: as §1
# [22] = T>MIC in Streptococcus pneumoniae CDC 1293 infected CD1 neutropenic mouse at static dose of 2.72 mg/kg, sc administered every 6 hrs; assay type: functional; details: route subcutaneous; how it was run: as §2
# [23] = T>MIC in methicillin-resistant Staphylococcus aureus 12248 infected CD1 neutropenic mouse at static dose of 29.2 mg/kg, sc administered every 6 hrs; assay type: functional; details: route subcutaneous
# [24] = T>MIC in Enterobacter cloacae 4567 infected CD1 neutropenic mouse at static dose of 3.28 mg/kg, sc administered every 3 hrs; assay type: functional; details: route subcutaneous; how it was run: as §2
# [25] = T>MIC in Staphylococcus aureus ATCC Smith infected CD1 neutropenic mouse at 2-log kill dose of 9.60 mg/kg, sc administered every 6 hrs; assay type: functional; details: dose 9.6 mg/kg; route subcutaneous
# [26] = T>MIC in Streptococcus pneumoniae CDC 1329 infected CD1 neutropenic mouse at 2-log kill dose of 5.51 mg/kg, sc administered every 6 hrs; assay type: functional; details: route subcutaneous
# [27] = T>MIC in Streptococcus pneumoniae ATCC 10813 infected CD1 neutropenic mouse at 2-log kill dose of 0.552 mg/kg, sc administered every 6 hrs; assay type: functional; details: route subcutaneous
# Staphylococcus aureus [28] = assay: Antimicrobial activity against Staphylococcus aureus ATCC Smith by broth dilution method; assay type: functional; how it was run: as §3
# [29] = T>MIC in Streptococcus pneumoniae CDC-145 infected CD1 neutropenic mouse at 2-log kill dose of 3.27 mg/kg, sc administered every 6 hrs; assay type: functional; details: route subcutaneous
# [30] = Cmax in CD1 neutropenic mouse with bacterial infection in thigh at 40 mg/kg, sc; assay type: ADME, organism-based; design: dose 40 mg/kg, route subcutaneous; details: in vivo; how it was run: as §4
smiles,measurement,setting,value
Nc1nc(/C(=N/O)C(=O)N[C@@H]2C(=O)N3C(C(=O)O)=C(/C=C4\CCN([C@@H]5CCNC5)C4=O)CS[C@H]23)ns1 [CEFTOBIPROLE],fT>MIC,[1],59.2%
same,fT>MIC,[2],27.4%
same,MIC,Streptococcus pneumoniae [3],0.25 µg/mL
same,fT>MIC,[4],46.7%
same,MIC,Escherichia coli,0.06 µg/mL
same,MIC,Pseudomonas aeruginosa,2 µg/mL
same,fT>MIC,[5],26.5%
same,MIC,Staphylococcus aureus [6],2 µg/mL
same,fT>MIC,[7],40.9%
same,MIC,Staphylococcus aureus [8],1 µg/mL
same,fT>MIC,[9],19.4%
same,fT>MIC,[10],31.6%
same,half-life,[11],19.8 min
same,MIC,Streptococcus pneumoniae [12],0.5 µg/mL
same,Cmax,[13],10800 ng/mL
same,fT>MIC,[14],18.9%
same,fT>MIC,[15],14.1%
same,fT>MIC,[16],98.8%
same,fT>MIC,[17],29.7%
same,AUC at 10 mg/kg,[18],5850 ng·h/mL
same,fT>MIC,[19],29.9%
same,fT>MIC,[20],18.4%
same,fT>MIC,[21],44.6%
same,MIC,Enterobacter cloacae,0.5 µg/mL
same,fT>MIC,[22],16.3%
same,fT>MIC,[23],24.5%
same,fT>MIC,[24],35.6%
same,fT>MIC,[25],25.9%
same,fT>MIC,[26],27%
same,fT>MIC,[27],24.8%
same,MIC,Staphylococcus aureus [28],0.5 µg/mL
same,fT>MIC,[29],23%
same,Cmax,[30],31200 ng/mL
